Screening data as filed in PubChem.
This is a sample that favours compounds with a hit; in the whole collection about 3.3% have one here.
CendR NRP1 mod: modulators of CendR peptide binding to NRP-1, primary screen, biochemical, fluorescence polarization, uHTS. FAM-RPARPAR peptide binding to NRP-1. inhibition, % at 25 µM. hit rate 0.85% among 360,000;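 active = inhibition or corrected inhibition above about 18%, plus a signal ratio from 0.5 to 1.5, limit read from the data, passing the limit was not always enough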
M18AAP inhibitor: PfM18AAP inhibitors, malaria aminopeptidase, primary screen, biochemical, QFRET, recombinant enzyme | M18 aspartyl aminopeptidase (Plasmodium falciparum 3D7) | hit rate 1.2% among 290,000 | H-Glu-NHMec fluorogenic cleavage | inhibition, % at 7.35 µM;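 active = inhibition above the campaign mean inhibition over all tested compounds plus 3 SD, cut at about 28% in these data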;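 note: 0% = plate median of test compound wells and 100% = 2 mM ZnCl2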
Arrestin-AP2 inh: inhibitors of beta-arrestin/AP2 binding, primary screen, biochemical, GPCR trafficking, flow cytometry | beta-arrestin 1 C-terminal peptide binding to AP2 beta2-adaptin appendage (human) | FITC-arrestin peptide / GST-AP2 beads; AP2 beta2 appendage carries R879A mutation | inhibition, % at 10 µM | hit rate 0.31% among 340,000 | AID 504490, 2011;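 active = inhibition above a set limit, near 3 SD of compounds lacking own fluorescence, cut at about 54% in these data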;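 note: plate controls were DMSO wells for no effect and 5 µM unlabelled arrestin peptide for full effect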
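Measured by: flow cytometry, FL1 (488/535 nm); Material: AP2 appendage R879A on GSH beads; Evaluation: percent response; Timing: pre-incubation 12 min, peptide binding 1 h, room temperature; Also added: 50 nM FITC-arrestin peptide; Medium: PBS with 0.05% Tween 20 and 0.1% BSA.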
HGIII-sPLA2 inh: human group III sPLA2 inhibitors, primary screen, biochemical, QFRET, BODIPY PC-A2 liposome substrate; inhibition, % at 12.2 µM; QFRET BODIPY PC-A2 liposome hydrolysis, fluorescence; hit rate 0.56% among 370,000;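 active = inhibition above mean plus 3 SD of compounds lying within the high and low control bounds, cut at about 19% in these data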;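 note: 0% = median of test compound wells and 100% = no enzyme DMSO wells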
Hep lipid drop: inhibitors of hepatocyte lipid droplet formation, primary screen, imaging, high-throughput imaging, BODIPY stain; hit rate 0.4% among 240,000; AML12 mouse hepatocytes, oleate lipid droplets; inhibition, % at 6.5 µM; AID 1656, 2009;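 active = lipid droplet intensity inhibited by at least 50%, with more than 500 cells counted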
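Material – AML12 mouse liver cells · Also added – oleate loading, 100 µM · Compound dosing – 6.5 µM single-point dosing · Times – overnight treatment with compound plus oleate · Measured by – fluorescence imaging, 20x objective, two fields per well · Read-out – percent inhibition of filter-corrected integrated lipid droplet intensity per well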
HTR2A ag: mouse Htr2a agonists via beta-arrestin recruitment, primary screen, cell-based, luminescence; 5-hydroxytryptamine receptor 2A (Mus musculus), P35363; CHO-K1 mHTR2A beta-arrestin complementation; percent of 30 µM serotonin response; activation, % at 7.6 µM; hit rate 0.66% among 360,000;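 active = activation above a run cutoff, the mean activation of all tested compounds plus 3 SD, cut at about 14% in these data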;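 note: 0% = plate median of compound wells and 100% = 30 µM serotonin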
Target sequence (P35363 whole entry, looked up): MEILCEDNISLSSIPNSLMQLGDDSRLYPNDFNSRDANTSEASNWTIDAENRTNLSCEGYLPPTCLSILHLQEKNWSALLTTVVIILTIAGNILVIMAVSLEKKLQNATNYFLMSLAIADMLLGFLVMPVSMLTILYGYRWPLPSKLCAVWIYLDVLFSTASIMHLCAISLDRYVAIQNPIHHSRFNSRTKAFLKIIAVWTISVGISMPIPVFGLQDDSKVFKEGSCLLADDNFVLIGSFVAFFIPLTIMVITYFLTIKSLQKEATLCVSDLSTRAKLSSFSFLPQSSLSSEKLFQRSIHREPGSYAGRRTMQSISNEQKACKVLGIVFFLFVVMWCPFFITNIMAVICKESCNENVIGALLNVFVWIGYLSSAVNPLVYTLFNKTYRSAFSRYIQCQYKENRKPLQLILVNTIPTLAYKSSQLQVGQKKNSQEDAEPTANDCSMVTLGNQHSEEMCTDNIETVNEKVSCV
sPLA2 confirm: human group III sPLA2 inhibitors, confirmation, biochemical, QFRET, triplicate; AID 743280, 2014; shares compounds with HGIII-sPLA2 inh; hit rate 34% among 2,000; recombinant hGIII-sPLA2, BODIPY PC-A2 QFRET fluorescence; inhibition, % at 12.2 µM;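 active = mean inhibition across triplicates above the hit cutoff set in the earlier primary screen, cut at about 19% in these data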;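 note: 0% = enzyme with DMSO and 100% = DMSO wells lacking enzyme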
535nm interf: 535nm fluorescence optical interference, confirmation, artefact control for HGIII-sPLA2 inhibitor project, biochemical, QFRET. shares compounds with HGIII-sPLA2 inh. BODIPY FL product fluorescence interference. inhibition, % at 12.2 µM. hit rate 8.5% among 2,000. AID 743282, 2014;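 active = average inhibition above the solvent-only control mean plus 3 SD, cut at about 6% in these data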;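 note: 0% = DMSO with substrate plus product and 100% = DMSO with substrate alone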
* hit, by the source's call; · = no result shown.

SMILES | CendR NRP1 mod | M18AAP inhibitor | Arrestin-AP2 inh | HGIII-sPLA2 inh | Hep lipid drop | HTR2A ag | sPLA2 confirm | 535nm interf
COc1cccc(NC(=O)N2CCN(c3cccc(C)c3)C(C)C2)c1 (configuration not stated) | 10.2 | -1.7 | 3.7 | -5.8 | · | 4.2 | · | ·
CC(N)c1csc(Nc2ccc(C(=O)c3ccccc3)cc2)n1 (configuration not stated) | -4.6 | · | · | 19.6* | · | 3.6 | 12.4 | -18.5
O=C(CNC(=S)N(Cc1ccccc1)Cc1cccnc1)NC1CC1 | -1.8 | 12.6 | -11.3 | -1.7 | -13.5 | 3.0 | · | ·
Oc1c(C(c2ccco2)N2CCOCC2)sc2ncnn12 (configuration not stated) | -3.5 | 25.6 | -7.0 | 4.5 | · | 2.4 | · | ·
CN(C)c1ccc(N=Nc2ccccc2C(=O)OCC(=O)NC2CCCC2)cc1 | -2.5 | -1.8 | 5.1 | 20.2* | -15.0 | -6.3 | 24.0* | -10.8
NC(N)=NC(=S)Nc1ccc(Cl)cc1 | -0.1 | -0.7 | 6.3 | 21.5* | 2.4 | -10.5 | 17.9 | -3.6
Cc1ccc(NC(=O)CS(=O)CC(=O)N(CC(=O)NC2CCCC2)c2cccc(C)c2C)cc1 (configuration not stated) | -4.0 | 3.4 | -0.9 | -6.9 | · | 1.6 | · | ·
COc1cc(CNn2c(C)n[nH]c2=S)cc(Cl)c1OCC(=O)NC(C)(C)C | 7.8 | 2.4 | 11.7 | 28.9* | · | -1.2 | 25.3* | -4.0
Cc1ccc(CN2CCCCC(NC(=O)c3ccc(COc4ccccc4)cc3)C2=O)cc1 (configuration not stated) | · | · | · | -3.4 | · | · | · | ·
OC[C@@H]1CN(Cc2ccco2)C[C@H](n2cnc3c(NCc4ccncc4)ncnc32)O1 | -14.5 | · | · | -2.1 | · | 9.3 | · | ·
OC(CCN1CCC2CCC(C2)C1)c1ccc(Br)cc1 (configuration not stated) | 9.4 | · | -0.2 | 20.1* | · | -6.2 | 4.7 | -17.3
CC12CCC(C(=O)NCCCN3CCOCC3)(C(Br)C1=O)C2(C)C (configuration not stated) | -9.7 | -3.5 | -9.1 | 20.9* | -6.5 | -0.8 | 1.1 | -0.9
COc1cccc(-c2cc3c(c4c2ccn4C)C2CCC3C2)c1 (configuration not stated) | 3.7 | · | · | 19.3* | · | 0.0 | -5.2 | 1.6
CN(/N=C/c1ccc2c(c1)OCO2)c1ccccc1 | -1.6 | 4.0 | 36.7 | 22.6* | 5.0 | -1.2 | 41.5* | 6.6*
Cn1c2ccc(F)cc2c2ncn(CC3CCCO3)c(=O)c21 (configuration not stated) | 0.9 | 0.1 | 8.8 | 20.7* | 11.6 | -0.1 | -0.6 | -5.1
COC(=O)[C@]1(C)N[C@H](CN(C)C(=O)Nc2ccc(OC)cc2)[C@@H]2C(=O)N(Cc3ccccc3)C(=O)[C@@H]21 | -17.2 | · | -5.9 | 12.2 | · | -1.8 | · | ·
COC(=O)c1ccccc1NC(=O)Nc1ccc(Br)cn1 | -8.9 | -2.1 | 38.2 | -3.6 | -0.9 | 0.8 | · | ·
COc1ccccc1-c1cc2c(c3c1ccn3C)C1CCC2C1 (configuration not stated) | -8.0 | · | · | 22.3* | · | 6.7 | 4.0 | -2.7
Cc1ccccc1CS(=O)(=O)Cc1ccc(C(=O)Nc2cccc(Cl)c2F)o1 | · | · | · | -23.4 | · | · | · | ·
COC(=O)N/N=C/c1c(C)nn(-c2cccc(Cl)c2)c1Cl | -14.1 | -1.7 | 0.3 | 20.0* | -6.0 | -2.3 | 5.0 | -6.1
COc1ccc2nc(NC(=O)CCN3C(=S)NC(C)(C)CC3C)sc2c1 (configuration not stated) | 2.4 | -3.0 | -5.2 | 25.6* | 25.0 | 1.4 | 23.7* | -10.8
COc1ccc(C2C(C(=O)N3CCOCC3)CC(=O)N2c2ccc(OC)cc2)cc1 (configuration not stated) | · | · | · | 3.5 | · | · | · | ·
